Reference: ChEMBL document CHEMBL1124386, “Selective thyromimetics. Cardiac-sparing thyroid hormone analogues containing 3'-arylmethyl substituents” (J Med Chem, 1989)
Values after ≈ are worked out from the molar mass of the structure shown. Values belong to the compound of their own block, whether it stands above or below them. Active and inactive are the calls of the source. The calls are words filed in the database; no cut-off is given here.

Legend:
[1] = tested on: Rattus norvegicus; assay: Potency for induction of GPDH (mitochondrial cytochrome C3-phosphoglycerate oxidoreductase) was measured 48 hours after single intramuscular injection relative to T3 in liver; type: functional
[2] = tested on: Rattus norvegicus; assay: Potency for induction of GPDH (mitochondrial cytochrome C3-phosphoglycerate oxidoreductase) was measured 48 hr after single im injection relative to T3 in heart; I=inactive after 2 daily doses of 50 mg/kg; type: functional, organism-based; parameters: dose 50 mg/kg
[3] = Binding affinity to the thyroid hormone receptor was determined in vitro in isolated nuclei of rat liver relative to 3,5,3' triiodothyronine; type: tissue-based
[4] = tested on: Rattus norvegicus; assay: Percent increase in oxygen consumption after seven daily doses of test compound given intramuscularly, with concentration of compound at 20 mg/kg; type: functional; details: route intramuscular
Outline: (§1)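 Euthyroid rats given seven daily doses, intramuscular or oral, by line; whole-body oxygen consumption measured as percent increase in metabolic rate.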

[5] = tested on: Rattus norvegicus; assay: Percent increase in oxygen consumption after seven daily doses of test compound given perorally, with concentration of compound; I=inactive after 2 daily doses of 5o mg/kg; type: functional, organism-based; outline: as §1
[6] = tested on: Rattus norvegicus; assay: Potency for induction of GPDH (mitochondrial cytochrome C3-phosphoglycerate oxidoreductase) was measured 48 hours after single intramuscular injection relative to […] in liver; type: functional
[7] = tested on: Rattus norvegicus; assay: Percent increase in oxygen consumption after seven daily doses of test compound given perorally, with concentration of compound at 0.04 mg/kg; type: functional; details: route oral; outline: as §1
[8] = tested on: Rattus norvegicus; assay: Potency for induction of GPDH (mitochondrial cytochrome C 3-phosphoglycerate oxidoreductase) was measured 48 hr after single im injection relative to T3 in heart; LM=low maximal response after 2 daily doses of 50 mg/kg; type: functional, organism-based; parameters: dose 50 mg/kg; details: filed as partial agonist
[9] = tested on: Thyroid hormone receptor (Rattus norvegicus); assay: Binding affinity to thyroid hormone receptor, relative to 3,5,3' triiodothyronine receptor, in isolated nuclei of heart
[10] = tested on: Rattus norvegicus; assay: Percent increase in oxygen consumption after seven daily doses of test compound given intramuscularly, with the concentration of compound at 0.1 mg/kg; type: functional; details: route intramuscular; outline: as §1
[11] = tested on: Rattus norvegicus; assay: Potency for induction of GPDH (mitochondrial cytochrome C3-phosphoglycerate oxidoreductase) was measured 48 hours after single intramuscular injection relative to T3 in heart; type: functional
[12] = tested on: Rattus norvegicus; assay: Percent increase in oxygen consumption after seven daily doses of test compound given perorally, with concentration of compound at 0.1 mg/kg; type: functional; details: route oral; outline: as §1
[13] = molecular target: T1, Thyroid hormone receptor beta (Rattus norvegicus) (UniProt P18113); assay: Binding affinity to the receptor was determined in vitro in isolated nuclei of rat liver relative to T3; type: tissue-based
T1 sequence (whole entry): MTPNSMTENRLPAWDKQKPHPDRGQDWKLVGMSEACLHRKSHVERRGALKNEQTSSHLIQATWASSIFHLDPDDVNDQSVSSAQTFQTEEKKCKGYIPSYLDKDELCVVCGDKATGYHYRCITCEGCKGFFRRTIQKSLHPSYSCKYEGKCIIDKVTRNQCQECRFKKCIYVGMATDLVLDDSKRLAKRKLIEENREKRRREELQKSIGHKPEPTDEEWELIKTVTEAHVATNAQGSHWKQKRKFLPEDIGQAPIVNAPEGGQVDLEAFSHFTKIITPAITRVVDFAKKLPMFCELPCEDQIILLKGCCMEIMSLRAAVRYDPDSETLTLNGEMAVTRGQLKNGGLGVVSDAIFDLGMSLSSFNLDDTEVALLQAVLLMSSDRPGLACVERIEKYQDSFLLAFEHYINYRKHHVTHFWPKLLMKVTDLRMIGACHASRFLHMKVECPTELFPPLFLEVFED

[14] = tested on: Rattus norvegicus; assay: Percent increase in oxygen consumption after seven daily doses of test compound given perorally, with value in braces indicating the concentration of compound at 5 mg/kg; type: functional; details: route oral; outline: as §1
[15] = tested on: Rattus norvegicus; assay: Percent increase in oxygen consumption after seven daily doses of test compound given intramuscularly, with the concentration of compound at 10 mg/kg; type: functional; details: route intramuscular; outline: as §1
[16] = molecular target: T1, Thyroid hormone receptor beta (Rattus norvegicus); assay: In vitro binding affinity to the receptor was determined in isolated nuclei of heart relative to T3; type: functional
[17] = tested on: Rattus norvegicus; assay: Percent increase in oxygen consumption after seven daily oral doses of 5 mg/kg in euthyroid rats
[18] = tested on: Rattus norvegicus; assay: Potency for induction of GPDH (mitochondrial cytochrome C3-phosphoglycerate oxidoreductase) was measured relative to T3 in heart; I=inactive after 2 daily doses of 50 mg/kg; type: functional, organism-based; parameters: dose 50 mg/kg
[19] = molecular target: T1, Thyroid hormone receptor beta (Rattus norvegicus); assay: Binding affinity to the receptor was determined in isolated nuclei of liver in vitro relative to 3,5,3' triiodothyronine receptor
[20] = molecular target: T1, Thyroid hormone receptor beta (Rattus norvegicus); assay: In vivo binding affinity to the receptor was determined in nuclei of heart 1 h after intravenous administration relative to 3,5,3' triiodothyronine receptor
[21] = Partition coefficient at 25 degree Celsius in octanol/aqueous buffer at pH 6.02; type: physicochemical
[22] = molecular target: T1, Thyroid hormone receptor beta (Rattus norvegicus); assay: Binding affinity to the receptor was determined in nuclei of heart in vivo 1 hour after intravenous administration relative to 3,5,3' triiodothyronine receptor
[23] = tested on: Rattus norvegicus; assay: Percent increase in oxygen consumption in dose-mg/Kgfter seven daily doses of test compound given intramuscularly, at a conc of 3.3 mg/kg; type: functional; details: route intramuscular; outline: as §1
[24] = Selectivity, ratio between relative ID50 in liver and heart
Outline: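 Liver/heart selectivity in rats, calculated as (relative ID50)liver divided by (relative ID50)heart, from in vivo nuclear binding 1 h after intravenous dosing.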

[25] = tested on: Rattus norvegicus; assay: Percent increase in oxygen consumption after seven daily doses in mg/kg increase of test compound given perorally; I=inactive after 2 daily doses of 50 mg/kg; type: functional, organism-based; parameters: dose 50 mg/kg; outline: as §1
[26] = molecular target: T1, Thyroid hormone receptor beta (Rattus norvegicus); assay: Binding affinity to the receptor was determined in isolated nuclei of heart(In vitro) relative to T3
[27] = molecular target: T1, Thyroid hormone receptor beta (Rattus norvegicus); assay: Binding affinity to the receptor was determined in nuclei of liver In vivo 1 hour after intravenous administration relative to T3; type: organism-based
[28] = Aqueous solubility at 37 degree Celsius at pH 7.38; type: physicochemical
Outline: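 Solubility in aqueous medium at 37 °C, pH 7.38; given in units of ×10^5 mol/L.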

[29] = tested on: Rattus norvegicus; assay: Percent increase in oxygen consumption after seven daily doses of test compound given perorally; I=inactive after 2 daily doses of 50 mg/kg; type: functional, organism-based; parameters: dose 50 mg/kg; outline: as §1
[30] = tested on: Rattus norvegicus; assay: Percent increase in oxygen consumption after seven daily doses of test compound given intramuscularly, at a conc of 3.3 mg/kg; type: functional; details: route intramuscular; outline: as §1
[31] = partition coefficient at 25 degree Celsius in octanol/aqueous buffer at pH 6.02; type: physicochemical
[32] = tested on: Rattus norvegicus; assay: In vivo binding affinity for 3,5,3'' triiodothyronine receptor of heart nuclei 1 hr after intravenous administration; type: organism-based
[33] = tested on: Rattus norvegicus; assay: Percent increase in oxygen consumption after seven daily doses of test compound given perorally, with concentration of compound at 5 mg/kg; type: functional; details: route oral; outline: as §1
[34] = tested on: Rattus norvegicus; assay: In vivo binding affinity for 3,5,3' triiodothyronine receptor of liver nuclei 1 hour after intravenous administration; type: organism-based
[35] = tested on: Rattus norvegicus; assay: Percent increase in oxygen consumption after seven daily doses of test compound given intramuscularly, ata conc of 3.3 mg/kg; type: functional; details: route intramuscular; outline: as §1
[36] = tested on: Rattus norvegicus; assay: Percent increase in oxygen consumption after seven daily doses of test compound given perorally, with concentration of compound at 5.3 mg/kg; type: functional; details: route oral; outline: as §1

Compound: O=C(O)Cc1cc(Br)c(Oc2ccc(O)c(Cc3ccc(O)nc3)c2)c(Br)c1
Relative ED50 [1]: 2
Relative ED50 [2]: inactive
Relative IC50 [3]: 3
Increase [4]: 21%
% increase O2 consumption [5]: inactive

Compound: N[C@@H](Cc1cc(Cl)c(Oc2ccc(O)c(Cc3ccc(O)nn3)c2)c(Cl)c1)C(=O)O
Relative IC50 [3]: 0.48
Relative ED50 [6]: 25
Increase [7]: 15%
Relative ED50 [8]: Partial agonist
Relative IC50 [9]: 0.8

Compound: N[C@@H](Cc1cc(Br)c(Oc2ccc(O)c(Cc3ccc(O)nn3)c2)c(Br)c1)C(=O)O
Relative ED50 [1]: 18
Increase [10]: 20%
Relative IC50 [3]: 0.9
Relative ED50 [11]: <0.1
Increase [12]: 20%

Compound: O=C(O)CCCc1cc(Br)c(Oc2ccc(O)c(Cc3ccc(O)nc3)c2)c(Br)c1
Relative ED50 [1]: 0.69
Increase [17]: 19%
Relative IC50 [3]: 21.7
Relative ED50 [18]: inactive
Relative IC50 [19]: 21.7
Relative ID50 [20]: 0.26

More lines, main results first:

Relative IC50 [13]: 0.083
Relative IC50 [16]: 0.14
Compound: Cc1cc(CC(N)C(=O)O)cc(C)c1Oc1ccc(O)c(Cc2ccc(O)nc2)c1 (centres undefined)
Relative ED50 [1]: 1.1
Relative ED50 [2]: inactive
Increase [14]: 18%
Increase [15]: 28%

Relative IC50 [3]: 2.3
logD [21]: 1.01
Relative ID50 [22]: 0.2
Ratio [24]: 50
Relative IC50 [26]: 2.7
Relative ID50 [27]: 10
solubility [28]: 10 µM (≈ 6.32 µg/mL)
Compound: N[C@@H](Cc1cc(I)c(Oc2ccc(O)c(Cc3ccc(O)nc3)c2)c(I)c1)C(=O)O
Relative ED50 [1]: 1.7
Relative ED50 [2]: inactive
Increase [23]: 19%
Increase [25]: inactive

Relative IC50 [3]: 14.8
Relative IC50 [9]: 19.4
Compound: N[C@@H](Cc1cc(I)c(Sc2ccc(O)c(Cc3ccc(O)nc3)c2)c(I)c1)C(=O)O
Relative ED50 [1]: 16.6
Relative ED50 [2]: inactive
% increase O2 consumption [29]: inactive
Increase [30]: 26%

logD [31]: 0.7
Relative IC50 [3]: 2
Relative IC50 [9]: 1.8
solubility [28]: 33 µM (≈ 17.8 µg/mL)
Compound: N[C@@H](Cc1cc(Br)c(Oc2ccc(O)c(Cc3ccc(O)nc3)c2)c(Br)c1)C(=O)O
Relative ED50 [1]: 6.9
Relative ED50 [2]: inactive
Relative ID50 [32]: 0.3
Increase [33]: 31%
Relative ID50 [34]: 23
Increase [35]: 32%

Relative IC50 [3]: 9.8
Relative IC50 [9]: 10.2
Compound: N[C@@H](Cc1cc(Br)c(Sc2ccc(O)c(Cc3ccc(O)nc3)c2)c(Br)c1)C(=O)O
Relative ED50 [6]: 14.5
Increase [36]: 16%
Relative ED50 [8]: Partial agonist
